According to ChEMBL document CHEMBL4689842, “EUbOPEN Chemogenomics Library wave 1” (2021):

Columns and labels:
Type in all cases: toxicity, cell-based
HEK-293T [1] = assay: Multiplex assay against HEK293T; details: human;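 on Population Tubulin-Different-Phenotype (%): share of the cells with healthy nuclei that show this phenotype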
Outline: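 Live cells were stained at seeding with Hoechst33342, BioTracker Green Microtubule Cytoskeleton Dye, MitoTracker Red and Annexin V Alexa Fluor 680. Following compound addition, they were imaged on a CQ1 microscope at 37°C and 5% CO2 and gated by CellPathfinder machine learning into Hoechst high-intensity objects or normal cells, with normal cells split into healthy, pyknosed or fragmented nuclei and pyknosed cells into mitotic or apoptotic. Tubulin, mitochondrial-mass and membrane-permeability phenotypes are per cents of healthy-nucleus cells.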

HEK-293T [2] = assay: Incucyte cell viability with HEK293T; details: human, 10 µM, compound concentration 10 uM; further: filed as whole numbers so only -1 and 0 and 1 occur
Fibroblast = assay: Incucyte cell viability with human fibroblast; details: 10 µM, compound concentration 10 uM; further: filed as whole numbers so only -1 and 0 and 1 occur
[3] = 12 h, 1 µM, compound concentration 1 uM, replicate 1
[4] = 12 h, 1 µM, compound concentration 1 uM, replicate 2
[5] = 12 h, 10 µM, compound concentration 10 uM, replicate 1
[6] = 12 h, 10 µM, compound concentration 10 uM, replicate 2
[7] = 24 h, 1 µM, compound concentration 1 uM, replicate 1
[8] = 24 h, 1 µM, compound concentration 1 uM, replicate 2
[9] = 24 h, 10 µM, compound concentration 10 uM, replicate 1
[10] = 24 h, 10 µM, compound concentration 10 uM, replicate 2
[11] = 48 h, 1 µM, compound concentration 1 uM, replicate 1
[12] = 48 h, 1 µM, compound concentration 1 uM, replicate 2
[13] = 48 h, 10 µM, compound concentration 10 uM, replicate 1
[14] = 48 h, 10 µM, compound concentration 10 uM, replicate 2
[15] = 6 h, replicate number 1, timepoint 6 hours
[16] = 12 h, replicate number 1, timepoint 12 hours
[17] = 18 h, replicate number 1, timepoint 18 hours
[18] = 24 h, replicate number 1, timepoint 24 hours

CC(C)c1cc(Nc2nc(N3CCC[C@H](N)C3)ncc2C(N)=O)cc(C(C)C)n1
Population Apoptotic (%) (HEK-293T [1]; [3]): 61%
Population Fragmented Nuclei (%) (HEK-293T [1]; [3]): 9%
Population Healthy Nuclei (%) (HEK-293T [1]; [3]): 30%
Population Hoechst High Intensity Objects (%) (HEK-293T [1]; [3]): 11%
Population Membrane Permeable-Phenotype (%) (HEK-293T [1]; [3]): 9%
Population Mitochondria Different-Phenotype (%) (HEK-293T [1]; [3]): 95%
Population Mitotic Cells (%) (HEK-293T [1]; [3]): 38%
Population Normal (%) (HEK-293T [1]; [3]): 88%
Population Pyknosed Nuclei (%) (HEK-293T [1]; [3]): 60%
Population Tubulin-Different-Phenotype (%) (HEK-293T [1]; [3]): 100%
Total Cell Count (HEK-293T [1]; [3]): 225
Population Apoptotic (%) (HEK-293T [1]; [4]): 52%
Population Fragmented Nuclei (%) (HEK-293T [1]; [4]): 5%
Population Healthy Nuclei (%) (HEK-293T [1]; [4]): 26%
Population Hoechst High Intensity Objects (%) (HEK-293T [1]; [4]): 7%
Population Membrane Permeable-Phenotype (%) (HEK-293T [1]; [4]): 8%
Population Mitochondria Different-Phenotype (%) (HEK-293T [1]; [4]): 91%
Population Mitotic Cells (%) (HEK-293T [1]; [4]): 47%
Population Normal (%) (HEK-293T [1]; [4]): 92%
Population Pyknosed Nuclei (%) (HEK-293T [1]; [4]): 68%
Population Tubulin-Different-Phenotype (%) (HEK-293T [1]; [4]): 97%
Total Cell Count (HEK-293T [1]; [4]): 140
Population Apoptotic (%) (HEK-293T [1]; [5]): 88%
Population Healthy Nuclei (%) (HEK-293T [1]; [5]): 6%
Population Hoechst High Intensity Objects (%) (HEK-293T [1]; [5]): 18%
Population Membrane Permeable-Phenotype (%) (HEK-293T [1]; [5]): 0%
Population Mitochondria Different-Phenotype (%) (HEK-293T [1]; [5]): 93%
Population Mitotic Cells (%) (HEK-293T [1]; [5]): 11%
Population Normal (%) (HEK-293T [1]; [5]): 81%
Population Pyknosed Nuclei (%) (HEK-293T [1]; [5]): 86%
Population Tubulin-Different-Phenotype (%) (HEK-293T [1]; [5]): 43%
Total Cell Count (HEK-293T [1]; [5]): 313
Population Apoptotic (%) (HEK-293T [1]; [6]): 64%
Population Fragmented Nuclei (%) (HEK-293T [1]; [6]): 7%
Population Healthy Nuclei (%) (HEK-293T [1]; [6]): 5%
Population Hoechst High Intensity Objects (%) (HEK-293T [1]; [6]): 5%
Population Membrane Permeable-Phenotype (%) (HEK-293T [1]; [6]): 10%
Population Mitochondria Different-Phenotype (%) (HEK-293T [1]; [6]): 90%
Population Mitotic Cells (%) (HEK-293T [1]; [6]): 35%
Population Normal (%) (HEK-293T [1]; [6]): 94%
Population Pyknosed Nuclei (%) (HEK-293T [1]; [6]): 87%
Population Tubulin-Different-Phenotype (%) (HEK-293T [1]; [6]): 40%
Total Cell Count (HEK-293T [1]; [6]): 206
Population Apoptotic (%) (HEK-293T [1]; [7]): 65%
Population Fragmented Nuclei (%) (HEK-293T [1]; [7]): 8%
Population Healthy Nuclei (%) (HEK-293T [1]; [7]): 28%
Population Hoechst High Intensity Objects (%) (HEK-293T [1]; [7]): 14%
Population Membrane Permeable-Phenotype (%) (HEK-293T [1]; [7]): 5%
Population Mitochondria Different-Phenotype (%) (HEK-293T [1]; [7]): 94%
Population Mitotic Cells (%) (HEK-293T [1]; [7]): 34%
Population Normal (%) (HEK-293T [1]; [7]): 85%
Population Pyknosed Nuclei (%) (HEK-293T [1]; [7]): 63%
Population Tubulin-Different-Phenotype (%) (HEK-293T [1]; [7]): 91%
Total Cell Count (HEK-293T [1]; [7]): 234
Population Apoptotic (%) (HEK-293T [1]; [8]): 62%
Population Fragmented Nuclei (%) (HEK-293T [1]; [8]): 9%
Population Healthy Nuclei (%) (HEK-293T [1]; [8]): 40%
Population Hoechst High Intensity Objects (%) (HEK-293T [1]; [8]): 5%
Population Membrane Permeable-Phenotype (%) (HEK-293T [1]; [8]): 9%
Population Mitochondria Different-Phenotype (%) (HEK-293T [1]; [8]): 89%
Population Mitotic Cells (%) (HEK-293T [1]; [8]): 37%
Population Normal (%) (HEK-293T [1]; [8]): 94%
Population Pyknosed Nuclei (%) (HEK-293T [1]; [8]): 49%
Population Tubulin-Different-Phenotype (%) (HEK-293T [1]; [8]): 96%
Total Cell Count (HEK-293T [1]; [8]): 170
Population Apoptotic (%) (HEK-293T [1]; [9]): 90%
Population Fragmented Nuclei (%) (HEK-293T [1]; [9]): 14%
Population Healthy Nuclei (%) (HEK-293T [1]; [9]): 2%
Population Hoechst High Intensity Objects (%) (HEK-293T [1]; [9]): 22%
Population Membrane Permeable-Phenotype (%) (HEK-293T [1]; [9]): 0%
Population Mitochondria Different-Phenotype (%) (HEK-293T [1]; [9]): 100%
Population Mitotic Cells (%) (HEK-293T [1]; [9]): 9%
Population Normal (%) (HEK-293T [1]; [9]): 77%
Population Pyknosed Nuclei (%) (HEK-293T [1]; [9]): 82%
Population Tubulin-Different-Phenotype (%) (HEK-293T [1]; [9]): 28%
Total Cell Count (HEK-293T [1]; [9]): 321
Population Apoptotic (%) (HEK-293T [1]; [10]): 89%
Population Fragmented Nuclei (%) (HEK-293T [1]; [10]): 11%
Population Healthy Nuclei (%) (HEK-293T [1]; [10]): 15%
Population Hoechst High Intensity Objects (%) (HEK-293T [1]; [10]): 8%
Population Membrane Permeable-Phenotype (%) (HEK-293T [1]; [10]): 10%
Population Mitochondria Different-Phenotype (%) (HEK-293T [1]; [10]): 40%
Population Mitotic Cells (%) (HEK-293T [1]; [10]): 10%
Population Normal (%) (HEK-293T [1]; [10]): 91%
Population Pyknosed Nuclei (%) (HEK-293T [1]; [10]): 72%
Population Tubulin-Different-Phenotype (%) (HEK-293T [1]; [10]): 70%
Total Cell Count (HEK-293T [1]; [10]): 206
Population Apoptotic (%) (HEK-293T [1]; [11]): 72%
Population Fragmented Nuclei (%) (HEK-293T [1]; [11]): 13%
Population Healthy Nuclei (%) (HEK-293T [1]; [11]): 39%
Population Hoechst High Intensity Objects (%) (HEK-293T [1]; [11]): 15%
Population Membrane Permeable-Phenotype (%) (HEK-293T [1]; [11]): 2%
Population Mitochondria Different-Phenotype (%) (HEK-293T [1]; [11]): 85%
Population Mitotic Cells (%) (HEK-293T [1]; [11]): 27%
Population Normal (%) (HEK-293T [1]; [11]): 84%
Population Pyknosed Nuclei (%) (HEK-293T [1]; [11]): 46%
Population Tubulin-Different-Phenotype (%) (HEK-293T [1]; [11]): 95%
Total Cell Count (HEK-293T [1]; [11]): 246
Population Apoptotic (%) (HEK-293T [1]; [12]): 66%
Population Fragmented Nuclei (%) (HEK-293T [1]; [12]): 7%
Population Healthy Nuclei (%) (HEK-293T [1]; [12]): 55%
Population Hoechst High Intensity Objects (%) (HEK-293T [1]; [12]): 7%
Population Membrane Permeable-Phenotype (%) (HEK-293T [1]; [12]): 3%
Population Mitochondria Different-Phenotype (%) (HEK-293T [1]; [12]): 81%
Population Mitotic Cells (%) (HEK-293T [1]; [12]): 33%
Population Normal (%) (HEK-293T [1]; [12]): 92%
Population Pyknosed Nuclei (%) (HEK-293T [1]; [12]): 36%
Population Tubulin-Different-Phenotype (%) (HEK-293T [1]; [12]): 96%
Total Cell Count (HEK-293T [1]; [12]): 213
Population Apoptotic (%) (HEK-293T [1]; [13]): 71%
Population Fragmented Nuclei (%) (HEK-293T [1]; [13]): 22%
Population Healthy Nuclei (%) (HEK-293T [1]; [13]): 2%
Population Hoechst High Intensity Objects (%) (HEK-293T [1]; [13]): 17%
Population Membrane Permeable-Phenotype (%) (HEK-293T [1]; [13]): 0%
Population Mitochondria Different-Phenotype (%) (HEK-293T [1]; [13]): 100%
Population Mitotic Cells (%) (HEK-293T [1]; [13]): 28%
Population Normal (%) (HEK-293T [1]; [13]): 82%
Population Pyknosed Nuclei (%) (HEK-293T [1]; [13]): 74%
Population Tubulin-Different-Phenotype (%) (HEK-293T [1]; [13]): 57%
Total Cell Count (HEK-293T [1]; [13]): 341
Population Apoptotic (%) (HEK-293T [1]; [14]): 92%
Population Fragmented Nuclei (%) (HEK-293T [1]; [14]): 23%
Population Healthy Nuclei (%) (HEK-293T [1]; [14]): 26%
Population Hoechst High Intensity Objects (%) (HEK-293T [1]; [14]): 7%
Population Membrane Permeable-Phenotype (%) (HEK-293T [1]; [14]): 13%
Population Mitochondria Different-Phenotype (%) (HEK-293T [1]; [14]): 64%
Population Mitotic Cells (%) (HEK-293T [1]; [14]): 7%
Population Normal (%) (HEK-293T [1]; [14]): 92%
Population Pyknosed Nuclei (%) (HEK-293T [1]; [14]): 50%
Population Tubulin-Different-Phenotype (%) (HEK-293T [1]; [14]): 91%
Total Cell Count (HEK-293T [1]; [14]): 182
Population Apoptotic (%) (HEK-293T [1]; replicate 1): 30%
Population Fragmented Nuclei (%) (HEK-293T [1]; replicate 1): 5%
Population Healthy Nuclei (%) (HEK-293T [1]; replicate 1): 23%
Population Hoechst High Intensity Objects (%) (HEK-293T [1]; replicate 1): 12%
Population Membrane Permeable-Phenotype (%) (HEK-293T [1]; replicate 1): 0%
Population Mitochondria Different-Phenotype (%) (HEK-293T [1]; replicate 1): 74%
Population Mitotic Cells (%) (HEK-293T [1]; replicate 1): 69%
Population Normal (%) (HEK-293T [1]; replicate 1): 87%
Population Pyknosed Nuclei (%) (HEK-293T [1]; replicate 1): 71%
Population Tubulin-Different-Phenotype (%) (HEK-293T [1]; replicate 1): 3%
Growth Rate (HEK-293T [2]; [15]): 0
Growth Rate (HEK-293T [2]; [16]): 0
Growth Rate (HEK-293T [2]; [17]): 0
Growth Rate (HEK-293T [2]; [18]): 0
Growth Rate (Fibroblast; 0 h, replicate number 1, timepoint 0 hours): 0
Growth Rate (Fibroblast; [15]): 1
Growth Rate (Fibroblast; 6 h, replicate number 2, timepoint 6 hours): 0
Growth Rate (Fibroblast; [16]): 1
Growth Rate (Fibroblast; 12 h, replicate number 2, timepoint 12 hours): 0
Growth Rate (Fibroblast; [17]): 0
Growth Rate (Fibroblast; [18]): 0
